Assay outcomes: PubChem, several laboratories
VIM-2 inh = inhibitors of Pseudomonas aeruginosa VIM-2 metallo-beta-lactamase. purified VIM-2, nitrocefin hydrolysis, epi-absorbance fluorescence. inhibition, % at 5.6 µM. hit rate 0.89% among 290,000. AID 1527;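 active = inhibition above the mean of all tested compounds plus 3 SD, cutoff set per screening run, cut at about 7.5% in these data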;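 note: red hydrolysis product quenches plate fluorescence so inhibitors raise well fluorescence; 0% = enzyme with DMSO and 100% = DMSO without enzyme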
IMP-1 inhibitor = blocks Pseudomonas aeruginosa IMP-1 metallo-beta-lactamase | purified IMP-1, nitrocefin hydrolysis, epi-absorbance fluorescence | inhibition, % at 5.6 µM | hit rate 0.45% among 290,000;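 active = inhibition above the mean plus 3 SD of all compounds in the same screening run, cut at about 4.5% in these data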;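 note: 0% = IMP-1 with DMSO and 100% = DMSO wells lacking enzyme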
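System: Purified recombinant IMP-1 metallo-beta-lactamase enzyme | Measured by: Fluorescence quenching readout, ex 480/em 530 nm | Replication: Singlicate | Incubation: 15 min preincubation plus 25 min reaction at 25 °C | Evaluation: Percent inhibition from optical density relative to buffer-blank wells | Benchmarks: DMSO with and without IMP-1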
Mot1-301 SUMO = inhibitors of SUMOylation pathway: yeast Mot1-301 growth rescue; growth rescue, % at 18.8 µM; hit rate 1% among 320,000; AID 2716; S. cerevisiae Mot1-301 growth rescue, ATP luminescence, 38.5C; percent above DMSO median, 100 means doubled;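 active = every valid replicate shows activation above 250% relative to neutral control wells; inactive = the rest, any valid replicate at or below 250%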;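 note: OY570 slx delta 5 strain wells were the positive control but not used for scaling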
UBC9 SUMO inh = inhibitors of human SUMOylation (UBC9); P63279; HTRF SUMOylation assay, SAE1/SAE2 + UBC9, in vitro; inhibition, % at 35 µM; hit rate 0.36% among 290,000; in the data active = inhibition above about 50%, passing the limit was not always enough
Target sequence (P63279 whole entry, looked up): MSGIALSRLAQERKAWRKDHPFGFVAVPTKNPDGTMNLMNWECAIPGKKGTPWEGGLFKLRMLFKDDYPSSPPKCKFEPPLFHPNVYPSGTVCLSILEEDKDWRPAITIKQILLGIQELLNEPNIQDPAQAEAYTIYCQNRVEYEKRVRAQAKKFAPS
FID counter = counter-screen for HCV NS3 helicase inhibitors: DNA intercalator displacement | DNA fluorescent intercalator displacement, fluorescence | inhibition, % at 7.9 µM | hit rate 0.17% among 290,000; in the data active = inhibition above about 37%;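 note: 0% = vehicle and 100% = reference compound; higher means more ethidium bromide displaced from hairpin DNA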
NALP1 yeast inh = NALP1 inhibition; S. cerevisiae NALP1/ASC/caspase-1 growth, X-gal OD620, 72 h; inhibition, % at 10 µM; hit rate 0.61% among 280,000; in the data active = inhibition mostly above about 24%, no sharp cut-off; inactive = mostly below about 32%
Yeast Mot1 SUMO = inhibits SUMO pathway, affecting Mot1-301 yeast growth; growth activity, percent, % at 42 µM; S. cerevisiae Mot1-301 galactose growth, ATP luminescence, 24 h; -100 = growth of slx-deleted rescue strain; 2,300 tested, under 10 active; shares compounds with Mot1-301 SUMO;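 active = Signal drops as the depositor expects, and the fitted half-maximal dose is no more than ten times the top valid tested dose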;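 note: more negative values mean stronger growth rescue toward the control strain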
An asterisk follows results filed as active; nt = no result shown; + = active, no number; [ ] = remark or other dose. The list is not random: actives were taken first. Their share in the collection is about 2.9%.

SMILES | VIM-2 inh | IMP-1 inhibitor | Mot1-301 SUMO | UBC9 SUMO inh | FID counter | NALP1 yeast inh | Yeast Mot1 SUMO
CCOC(=O)c1c(C)[nH]c(C(=O)COC(=O)c2ccncc2)c1C | -2 | -1 | + | 14 | -8 | 2 | 0
CN(C/C=C/c1ccccc1[N+](=O)[O-])Cc1ccccc1 | -2 | -2 | 372* | 16 | 12 | -20 | 0
CCn1c(SCc2nc3ccccc3s2)nnc1-c1ccccc1 | -3 | -3 | 371* | 18 | -22 | -22 | -1
O=C(Nc1ccccc1)N1CCC(c2ccccc2)C1 (centres undefined) | -1 | -2 | 22 | -1 | -6 | -2 | nt
CC(OC(=O)Cc1ccc(F)cc1)C(=O)NCc1ccc2c(c1)OCO2 (centres undefined) | nt | nt | -3 | nt | nt | nt | nt
COCn1ccnc1C(O)(c1ccc(OC)cc1)c1ccc(OC)cc1 | -4 | -3 | -2 | 10 | -10 | 1 | nt
O=S(=O)(Nn1c(O)c(C=C2N=c3ccccc3=N2)sc1=S)c1ccccc1 | -4 | -5 | 908* | 8 | -5 | 1 | 1
CCCCCCCCc1nc(SCC(C)=O)n[nH]1 | -4 | -4 | 699* | 13 | -15 | nt | -1
COCCNCc1ccccc1 | -4 | -6 | 647* | 1 | 1 | -2 | 0
COc1cc(/C=C2\CCCc3c2nc2ccccc2c3C(=O)O)cc(Br)c1O | 2 | -2 | 10 | 0 | -19 | -3 | nt
Cc1nn(C)c(C)c1NC(=O)COc1ccc(F)cc1Br | nt | nt | -14 | nt | nt | nt | nt
CCOC(=O)C1CCN(C(=O)c2ccc3c(c2)NC(=O)/C(=C\c2ccc(C)cc2)S3)CC1 | -8 | -3 | -2 | 9 | -41 | -4 | nt
COc1ccc(NC(=O)CCC(=O)OCc2ccc([N+](=O)[O-])cc2)cc1 | -1 | -3 | 633 | 3 | -3 | -24 | nt
CCc1ccc(NC(=O)N2CCC(c3ccccc3)C2)cc1 (centres undefined) | -3 | -2 | 929* | 6 | -18 | 3 | 0
O=C(Cc1ccc(F)cc1)Nc1nc(-c2ccc(F)cc2)cs1 | 1 | -1 | + | 22 | -2 | 4 | -1
CCC1Sc2ccccc2N(CC(=O)NC2CC2)C1=O (centres undefined) | -1 | -2 | nt | 13 | -3 | 3 | nt
NNC(=O)c1[nH]c2ccccc2c1-c1ccccc1 | -5 | -2 | 653* | 10 | -17 | 4 | -1
COc1ccccc1C(=O)N1CCN(S(=O)(=O)Cc2ccccc2)CC1 | -6 | -4 | -7 | 4 | -16 | 10 | nt
COc1cc(/C=N/NC(=O)c2ccncc2)ccc1OC(=O)c1ccco1 | -2 | -3 | 404* | 7 | -29 | -21 | 0
CN1CCCN=C1/C=C/c1cccs1 | 0 | 1 | 2 | -1 | -2 | 19 | nt
Oc1ccc(N=Nc2ccccc2-c2nn[nH]n2)c(O)c1 | -1 | -7 | -22 | -14 | -10 | -12 | nt
COc1ccc2[nH]cc(CCNS(=O)(=O)c3ccc(C)cc3)c2c1 | -2 | -3 | 484* | 11 | -13 | -1 | 0
COc1cccc(N2CCN(C3CCCC(C)C3)CC2)c1 (centres undefined) | -7 | -9 | 676* | 6 | 1 | 48 | 0
Oc1c(Br)cc(Br)cc1C=Nc1ccc2[nH]ncc2c1 | -1 | 4 | 360* | 49 | 5 | nt | -1
O=C(COc1ccccc1Cl)c1ccc[nH]1 | -2 | -3 | 788* | 46 | -1 | 15 | 1
SMILES | VIM-2 inh | IMP-1 inhibitor | Mot1-301 SUMO | UBC9 SUMO inh | FID counter | NALP1 yeast inh | Yeast Mot1 SUMO
COc1cc(N)c(C(=O)c2nccc3cc(OC)c(OC)cc23)cc1OC | -1 | 1 | 1 | 6 | -10 | 17 | nt
CS(=O)(=O)c1ccc(Cl)c(NC(=O)COC(=O)CNC(=O)c2ccc3ccccc3c2)c1 | nt | nt | 7 | nt | nt | nt | nt
COc1ccccc1C(c1nnnn1CCc1ccccc1)N1CCN(c2ccccc2)CC1 (centres undefined) | -1 | -4 | 0 | -15 | -2 | -15 | nt
Cc1nnc(NC(=O)C23CC4CC(CC(C4)C2)C3)s1 | -1 | 0 | -7 | 6 | -10 | 13 | nt
Cc1cc(C)c(CN2CCC(CO)(CCOc3ccccc3)CC2)cc1C | -2 | 0 | 2 | 0 | 12 | 22 | nt
O=[N+]([O-])c1cccc(-c2nc3ccc([N+](=O)[O-])cc3[nH]2)c1 | -3 | -2 | 359* | 6 | 5 | -9 | 1
Cc1ccc(S(=O)(=O)/N=C(/Nc2ccc([N+](=O)[O-])cc2[N+](=O)[O-])c2ccccc2)cc1 | nt | nt | 415* | nt | nt | nt | -1
Cc1cc(C)cc(NC(=O)CS(=O)(=O)c2ccccc2)c1 | -1 | -1 | 368* | 4 | -4 | 9 | 0
O=C1CC(c2cccc(Br)c2)C2=C(COC2=O)N1 (centres undefined) | -3 | -2 | 386* | -3 | 1 | 7 | 1
CC(OC(=O)CCC(=O)c1ccc(Cl)s1)C(=O)NC1(C#N)CCCCC1 (centres undefined) | nt | nt | 1 | nt | nt | nt | nt
O=C(O)COc1ccc(=O)n(-c2ccccc2)n1 | -5 | -4 | + | 13 | 3 | 13 | 0
Cc1nn(-c2ccccc2)nc1CNC(=O)CC(C)(C)C | -1 | -1 | 60 | 19 | -9 | -3 | nt
O=C(N/N=C/c1cccc([N+](=O)[O-])c1)c1cc(-c2ccc3c4c(cccc24)CC3)n[nH]1 | -1 | 1 | 10 | 34 | 3 | 16 | nt
Cc1cc(C)cc(N(CC(=O)Nc2cccc(C)n2)S(=O)(=O)c2c(C)noc2C)c1 | -4 | -3 | 528* | -30 | -29 | -8 | -1
O=C(NCC(Cl)c1ccc2ccccc2c1)c1c(F)cccc1F (centres undefined) | 1 | -2 | -11 | 20 | 9 | 28 | nt
CC(C)(C)NC(=O)C(c1cccs1)N(Cc1cccs1)C(=O)c1ccc(CN2CCOCC2)o1 (centres undefined) | -2 | -4 | + | 7 | -30 | 6 | 0
COCCn1c(=O)[nH]c(=O)c2cc(C(=O)c3cc(Cl)ccc3O)cnc21 | -4 | -3 | 838* | -5 | -20 | 9 | 0
C(#Cc1ccccc1)C[N+]1(CC#Cc2ccccc2)CCCC1 | -1 | -5 | 6 | -5 | 1 | -1 | nt
Fc1cccc(Nc2ncnc3sccc23)c1 | 0 | 1 | 655* | 16 | 0 | 21 | 0
COc1ccc(OC)c(NC(=O)CNC(=O)Cn2ccc3ccccc3c2=O)c1 | -1 | 1 | 503* | 13 | -6 | 10 | 0
